The source made the active and inactive calls. The calls are words filed in the database; no cut-off is given here. Residues, ends and D or L forms follow the SMILES beside them. *: point of attachment. Cbz = O=C(OCc1ccccc1)*
Experiments:
[1] = biological target: T1, Phospholipase A2 (Apis mellifera) (UniProt P00630); assay: Inhibition of bee venom sPLA2 at 10 uM
T1 sequence (whole entry): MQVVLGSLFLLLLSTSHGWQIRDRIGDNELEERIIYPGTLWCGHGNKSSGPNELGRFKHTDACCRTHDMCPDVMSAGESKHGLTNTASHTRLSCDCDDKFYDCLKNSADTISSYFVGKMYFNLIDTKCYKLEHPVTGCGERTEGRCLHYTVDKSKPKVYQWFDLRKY
Outline: (§1)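 Radiometric sPLA2 assay on [3H]oleate-labeled, autoclaved E. coli CECT 101 membranes. Enzyme in 100 mM Tris-HCl/1 mM CaCl2, pH 7.5, preincubated 5 min at 37 °C with compound (10 µM) or vehicle. Then 15 min with labeled membranes, stopped with ice-cold BSA (0.07% w/v final). Supernatant radioactivity counted after centrifugation; % inhibition, mean ± SEM, n = 6.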

[2] = test system: RAW264.7; assay: Inhibition of NF-kappaB DNA binding in LPS-stimulated mouse RAW264.7 cells at 1 uM; type: cell-based
Outline: (§2)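 EMSA: RAW 264.7 cells (1.5 × 10^6/well) preincubated 30 min with compound, then LPS (1 µg/mL) for 1 h. Nuclear extracts (6 µg) incubated on ice for 15 min with 32P-end-labelled consensus NF-κB oligonucleotide and poly(dI-dC), pH 8.0. Complexes resolved on native 6% PAGE and detected by autoradiography. Two independent experiments.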

[3] = biological target: Phospholipase A2, major isoenzyme (Sus scrofa) (UniProt P00592); assay: Inhibition of pig sPLA2 at 10 uM
Outline: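 sPLA2 (human recombinant synovial group IIA; porcine pancreatic group IB) in 100 mM Tris-HCl/1 mM CaCl2, pH 7.5, preincubated 5 min at 37 °C with compound (10 µM) or vehicle. 15 min incubation with [3H]oleate-labelled autoclaved E. coli membranes as substrate. Stopped with ice-cold BSA (0.07% final), centrifuged, supernatant radioactivity counted. Mean ± SEM, n = 6.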

[4] = test system: RAW264.7; assay: Inhibition of PGE2 production in LPS-stimulated mouse RAW264.7 cells at 1 uM after 2 hrs; type: functional
Outline: (§3)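 Post-induction phase: RAW264.7 cells that had already expressed COX-2 and mPGES-1 after LPS stimulation were given compound for 2 h in fresh medium supplemented with arachidonic acid. PGE2 in supernatants was quantified by radioimmunoassay. Mean ± SEM, n = 6.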

[5] = test system: RAW264.7; assay: Inhibition of PGE2 production in LPS-stimulated mouse RAW264.7 cells at 1 uM after 18 hrs; type: functional
Outline: (§4)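 RAW 264.7 macrophages (1.5 × 10^6 cells/mL) co-incubated with E. coli 0111:B4 LPS (1 µg/mL) and compound or vehicle at 37 °C (induction phase). PGE2 in supernatants measured by radioimmunoassay; MTT reduction checked cytotoxicity. Mean ± SEM, n = 6; IC50 from at least four concentrations.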

[6] = biological target: Acidic phospholipase A2 2 (Naja naja) (UniProt P15445); assay: Inhibition of Naja naja venom sPLA2 at 10 uM; outline: as §1
[7] = species on record: Mus musculus; assay: Inhibition of COX2 expression in zymosan-stimulated Swiss mouse air pouch model after 24 hrs; type: functional, organism-based
Outline: (§5)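 Female Swiss mice (25-30 g) air pouch; six days after initial air injection, 1 mL of 1% (w/v) zymosan in saline injected into pouch, compound given intrapouch at the same time. Exudate collected after 24 h; cell pellets analysed by Western blot for COX-2, mPGES-1 and β-actin. Densitometry expressed as percentage of zymosan control band intensity.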

[8] = test system: RAW264.7; assay: Inhibition of COX2 expression in LPS-stimulated mouse RAW264.7 cells after 2 hrs by Western blot analysis; type: functional, cell-based
[9] = species on record: Mus musculus; assay: Decrease of mPGES1 expression in zymosan-stimulated Swiss mouse air pouch model after 24 hrs; type: functional, organism-based; outline: as §5
[10] = test system: RAW264.7; assay: Inhibition of mPGES1 expression in LPS-stimulated mouse RAW264.7 cells after 2 hrs by Western blot analysis; type: functional, cell-based
[11] = test system: RAW264.7; assay: Inhibition of PGE2 production in LPS-stimulated mouse RAW264.7 cells at 10 uM after 2 hrs; type: functional; outline: as §3
[12] = test system: RAW264.7; assay: Inhibition of PGE2 production in LPS-stimulated mouse RAW264.7 cells at 10 uM after 18 hrs; type: functional; outline: as §4
[13] = test system: RAW264.7; assay: Inhibition of NF-kappaB DNA binding in LPS-stimulated mouse RAW264.7 cells; type: cell-based; outline: as §2
[14] = test system: THP-1; assay: Inhibition of COX2 expression in LPS-stimulated human THP1 cells at 1 uM by Western blot analysis; type: functional, cell-based
Outline: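 THP-1 human monocytic cells (1 × 10^6 cells/mL, RPMI with 10% FBS) incubated 18 h with LPS (1 µg/mL) plus compound. Lysates taken, total fraction (30 µg protein) run on SDS-15% PAGE, then blotted with polyclonal anti-COX-2 (1/200), peroxidase secondary and chemiluminescence detection.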

[15] = test system: RAW264.7; assay: Inhibition of PGE2 production in LPS-stimulated mouse RAW264.7 cells after 18 hrs; type: functional, cell-based; details: RAW264.7, 18 h; outline: as §4
[16] = test system: RAW264.7; assay: Inhibition of NF-kappaB DNA binding in LPS-stimulated mouse RAW264.7 cells at 10 uM; type: cell-based; outline: as §2

Acidic phospholipase A2 2 (Naja naja), sequence (P15445 whole entry): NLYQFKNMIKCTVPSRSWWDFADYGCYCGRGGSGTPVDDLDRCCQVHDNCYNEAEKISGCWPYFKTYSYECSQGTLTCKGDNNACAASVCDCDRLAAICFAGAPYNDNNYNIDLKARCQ
Phospholipase A2, major isoenzyme (Sus scrofa), sequence (P00592 23-146 limits assumed): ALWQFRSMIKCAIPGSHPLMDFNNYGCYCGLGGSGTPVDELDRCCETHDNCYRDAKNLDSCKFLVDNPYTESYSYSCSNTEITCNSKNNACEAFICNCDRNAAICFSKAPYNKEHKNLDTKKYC

Row | SMILES | inhibition [1] [%] | inhibition [3] [%] | inhibition [6] [%] | further results
1 | CC(=O)O[C@@H]1O[C@@H](C2=CC(=O)OC2O)C[C@@H]2[C@@H]1CC[C@H]1[C@@]2(C)CC[C@H]2C(C)(C)CCC[C@]12C (stereo partly drawn) [PETROSASPONGIOLIDE M] | 60.8 | 11.4 | 5.4 | Activity [2]: Active; Activity [4]: 0.22 ng/mL; Activity [5]: 7.3 ng/mL
2 | C[C@@H]1C[C@H]2[C@@H]3CCC4=CC(=O)C=C[C@]4(C)[C@@]3(F)[C@@H](O)C[C@]2(C)[C@@]1(O)C(=O)CO [DEXAMETHASONE] | – | – | – | Activity [7]: Active; Activity [8]: Active; Activity [4]: 0.21 ng/mL; Activity [5]: 3.4 ng/mL; Activity [9]: Active; Activity [10]: Active
3 | O=C1OC(O)C(c2cc3ccccc3s2)=C1Br (stereo not drawn) | 0 | 18.7 | 3.4 | Activity [11]: 0.22 ng/mL; Activity [12]: 6.7 ng/mL; Activity [8]: inactive; Activity [13]: Dose-dependent effect; Activity [4]: 0.23 ng/mL; Activity [5]: 10.7 ng/mL; Activity [14]: inactive; IC50 [15]: 1.8 µM; Activity [9]: Active; Activity [10]: Dose-dependent effect
4 | CC(C)C[C@@H](C=O)NC(=O)[C@H](CC(C)C)NC(=O)[C@H](CC(C)C)NC(=O)OCc1ccccc1 (Cbz-Leu-Leu-Leu-aldehyde) | – | – | – | Activity [16]: Active
5 | CS(=O)(=O)Nc1ccc([N+](=O)[O-])cc1OC1CCCCC1 [NS-398] | – | – | – | Activity [11]: 0.07 ng/mL
6 | CCc1c(CC(N)=O)c2cc(OCCCP(=O)(O)O)ccc2n1Cc1ccccc1 | 0 | 6.8 | 2.7 | Activity [13]: inactive
7 | O=C1OC(O)C(c2cccc3c2Sc2ccccc2S3)=C1Br (stereo not drawn) | 0 | 0 | 1.5 | –
8 | O=C1OC(O)C(c2cccc3ccccc23)=C1Br (stereo not drawn) | 0 | 13.7 | 8.6 | –
9 | O=C1OC(O)C(c2ccc3ccccc3c2)=C1c1ccc2ccccc2c1 (stereo not drawn) | 25.2 | 22.5 | 9.1 | –
10 | O=C1OC(O)C(c2cccc3c2oc2ccccc23)=C1Br (stereo not drawn) | 20.4 | 38.6 | 0 | –
11 | CCCCc1ccc(C2=C(Br)C(=O)OC2O)cc1 (stereo not drawn) | 32.9 | 35.1 | 26 | –
12 | O=C1OC(O)C(c2ccc(Oc3ccccc3)cc2)=C1Br (stereo not drawn) | 2.1 | 7.8 | 1 | –
13 | O=C1OC(O)C(c2csc3ccccc23)=C1Br (stereo not drawn) | 9.8 | 33.5 | 15.4 | –
14 | O=C1OC(O)C(c2ccc3ccccc3c2)=C1Br (stereo not drawn) | 14.7 | 27.7 | 9.2 | –
15 | O=C1OC(O)C(c2ccc(-c3ccccc3)cc2)=C1Br (stereo not drawn) | 14.4 | 26 | 7.5 | –
